# Measurements gathered from unrelated publications.
# Compare with care: the assays were run in different laboratories.
# Cell line: NCI-H23
# Observed: cell growth or viability
Structure (SMILES),assay,setting,measurement,value
O=C(/C=C/c1ccc2ncn(CCCl)c(=O)c2c1)NO,SRB,48 h,IC50,3.2 µM
COc1ccc(C(=O)/C=C/c2cccnc2)cc1S(N)(=O)=O,SRB,10 µM,inhibition,78%
COc1ccc(-c2ccc(-c3ccc(C(=N)N)nc3)s2)cc1,SRB,,GI50,1.84 µM
O=C(/C=C/c1ccc2ncn(Cc3ccccc3)c(=O)c2c1)NO,SRB,48 h,IC50,1 µM
CCc1n(Cc2ccc3ccccc3n2)cc[n+]1Cc1ccc2ccccc2n1,SRB,,TGI,8.66 µM
S=C([S][Au-][P+](CCCCCC[P+]([Au-][S]C(=S)n1cccn1)(c1ccccc1)c1ccccc1)(c1ccccc1)c1ccccc1)n1cccn1,SRB,,GI50,4.76 µM
COc1cc(-c2ccc(-c3ccc(C(=N)N)nc3)s2)cc(OC)c1OC,SRB,,GI50,6.4 µM
COc1ccc(C(=O)/C=C/c2c(F)cccc2Cl)cc1S(N)(=O)=O,SRB,10 µM,inhibition,116%
c1ccc2cc(Cn3cc[n+](Cc4ccc5ccccc5c4)c3)ccc2c1,SRB,,TGI,10.1 µM
COc1ccccc1/C=C/C(=O)c1ccc(OC)c(S(N)(=O)=O)c1,SRB,48 h,GI50,2.3 µM
CC/C(=C(\c1ccccc1)c1ccc(OCCN(C)C)cc1)c1ccccc1,ATP luminescence,72 h,EC90,18.3 µM
O=C1NC(=NCc2cccs2)S/C1=C\c1ccc2ncccc2c1,,,IC50,> 10 µM
COc1ccc(C(=O)/C=C/c2cccc3ccccc23)cc1S(N)(=O)=O,SRB,48 h,GI50,2.2 µM
CCCc1n(Cc2ccc3ccccc3n2)cc[n+]1Cc1ccc2ccccc2c1,SRB,,TGI,10.6 µM
Cc1cccc(-n2ncc(Br)c(Br)c2=O)c1,resazurin,96 h,IC50,0.21 µM
CCCc1n(Cc2ccc3ccccc3n2)cc[n+]1Cc1ccc2ccccc2n1,SRB,,TGI,15 µM
COc1ccc(C(=O)/C=C/c2cccc(Cl)c2Cl)cc1S(N)(=O)=O,SRB,48 h,GI50,3.8 µM
